Test results from ChEMBL document CHEMBL2029204, “Latent hit series hidden in high-throughput screening data” (J Med Chem, 2012).
Activity calls are given as the source filed them. The calls are words filed in the database; no cut-off is given here.

Columns and labels:
Nucleic Acid [1] = assay: Agonist activity at ECMV genomic RNA internal ribosomal entry site in human HuH7 cells after 24 hrs by firefly luciferase reporter gene assay; format: functional, cell-based; details: Encephalomyocarditis virus; Huh-7
Procedure, shortened: (§1)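 Cells carry a bicistronic construct (Neo translated cap-dependently, firefly luciferase under EMCV IRES) and are grown with Geneticin. After 24 h with or without compound, resazurin viability is read first, then cells are lysed and luciferase is quantified (Steady-Glo). Dose response uses eight concentrations from 0 to 10 μM in quadruplicate. Normalization: DMSO 0%, 500 μM benzalkonium chloride −100%. Values reported are AC50, absolute AC50 (activity at −50% for antagonists, 50% for agonists) and Amax (activity at highest concentration).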

Nucleic Acid [2] = assay: Agonist activity at ECMV genomic RNA internal ribosomal entry site in human HuH7 cells assessed as activity measured at the highest concentration after 24 hrs by firefly luciferase reporter gene assay relative to control; format: functional, cell-based; details: Encephalomyocarditis virus; Huh-7; procedure, shortened: as §1
Huh-7 = assay: Cytotoxicity against human HuH7 cells after 24 hrs by resazurin reduction assay; format: cell-based; details: huh-7, 24 h
Procedure, shortened: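 Same multiplexed wells as the luciferase readout: cells with the Neo/EMCV-IRES-Fluc construct under Geneticin, exposed to compound for 24 h, then viability is read by non-invasive resazurin reduction before lysis. Eight concentrations from 0 to 10 μM, in quadruplicate. Activity is normalized to DMSO (0%) and 500 μM benzalkonium chloride (−100%).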

Nucleic Acid [3] = assay: Antagonist activity at ECMV genomic RNA internal ribosomal entry site in human HuH7 cells after 24 hrs by firefly luciferase reporter gene assay relative to control; format: functional, cell-based; details: Encephalomyocarditis virus; Huh-7; procedure, shortened: as §1
Nucleic Acid [4] = assay: Antagonist activity at ECMV genomic RNA internal ribosomal entry site in human HuH7 cells after 24 hrs by firefly luciferase reporter gene assay; format: functional, cell-based; details: Encephalomyocarditis virus; Huh-7; procedure, shortened: as §1

| SMILES | Activity (Nucleic Acid [1]) | Activity (Nucleic Acid [2]) | Activity (Huh-7) | Activity (Nucleic Acid [3]) | Activity (Nucleic Acid [4]) |
| --- | --- | --- | --- | --- | --- |
| O=c1c2ccccc2nc2n1CCc1c-2[nH]c2ccccc12 [RUTAECARPINE] | 27.6 µM | 1030 | Non-toxic | – | – |
| COc1ccccc1N1CCN(CC(O)COc2ccc(-c3cc(C#N)c(=O)[nH]c3C)cc2)CC1 (configuration not stated) [SATERINONE] | – | – | Non-toxic | 172 | 5.46 µM |
| CCc1cc2cc3c(=O)n4c(nc3cc2s1)-c1[nH]c2ccc(OC)cc2c1CC4 | 0.35 µM | 33.5 | Non-toxic | – | – |
| COCCn1c(NC(COC)c2ccc(OC)c(OC)c2)nc2c1c(=O)n(C)c(=O)n2C (configuration not stated) | inactive | 0.53 | Non-toxic | – | – |
| COc1ccccc1N1CCN(CC(O)COc2cccc3ccccc23)CC1 (configuration not stated) [NAFTOPIDIL] | – | – | Non-toxic | -34 | 1.48 µM |
| COCCn1c(NC(CO)c2ccc(OC)c(OC)c2)nc2c1c(=O)n(C)c(=O)n2C (configuration not stated) | 42.8 µM | 346 | Non-toxic | – | – |
| COc1ccc(OCC(O)CN2CCN(c3ccccc3OC)CC2)c(C(C)(C)C)c1 (configuration not stated) | – | – | Non-toxic | -42 | 3.08 µM |
| COc1ccc2[nH]c3c(c2c1)CCn1c-3nc2cc3sc4c(c3cc2c1=O)CCCC4 | inactive | -7.44 | Non-toxic | – | – |
| COc1ccc2[nH]c3c(c2c1)CCn1c-3nc2cc3sc4c(c3cc2c1=O)CCCCCC4 | 2.16 µM | 26.2 | Non-toxic | – | – |
